# Assay outcomes from PubChem.
# APOBEC3A inh – human APOBEC3A DNA deaminase inhibition; recombinant A3A, FAM/TAMRA ssDNA deamination fluorescence; 330,000 compounds, 0.41% hits; P31941; AID 493011; inhibition, % at 20 µM;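 active = at least 40% inhibition at 20 µM here, with at most 30% in a related deaminase screen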;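 also: plate controls were A3A with DMSO for no effect and wells lacking A3A enzyme for full effect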
# iPSC survival up – increases survival of single human iPS cells; hiPSC single-cell survival, ATPlite luminescence; 100% = ROCK inhibitor wells, 0% = DMSO; survival enhancement, % at 20 µM; 360,000 compounds, 0.044% hits; in the data active = survival enhancement above about 18%;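 also: cells exposed to compounds for 16 hours before the ATP read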
# APOBEC3G inh – blocks human APOBEC3G single-stranded DNA deamination; Q9HC16; recombinant A3G, ssDNA deamination FAM/TAMRA fluorescence; inhibition, % at 20 µM; 330,000 compounds, 0.28% hits;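 active = inhibition of at least 40% at 20 µM, with no more than 30% in the related APOBEC3A deaminase screen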;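 also: plate controls were DMSO wells with A3G for no effect and wells lacking A3G enzyme for full effect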
# HKDC1 inh – HKDC1 (human) hexokinase inhibition; Q2TB90; recombinant HKDC1, G6PDH/diaphorase resazurin coupled fluorescence; inhibition, % at 20 µM; 340,000 compounds, 0.16% hits;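 active = inhibition above about 35% when tested at 20 µM, limit read from the data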;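 also: plate controls were DMSO wells with enzyme for no effect and DMSO wells lacking enzyme for full effect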
#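 Test system: HK5 enzyme. Quantity: 5 µg/mL HK5 final. Reagent: glucose and ATP substrates. Schedule: 90 min reaction incubation at room temperature, dark. Technique: resazurin-to-resorufin fluorescence via G6PDH and diaphorase coupling, 525/613 nm. Control set: DMSO wells with and without enzyme mix.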
# PfG6PD inh – PfG6PD (Plasmodium falciparum) enzyme inhibition | PfGluPho enzyme, NADPH resazurin-diaphorase fluorescence | inhibition, % at 20 µM | 350,000 compounds, 0.78% hits;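 active = inhibition reaching at least a set limit at 20 µM in the primary screen, cut at about 59% in these data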;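 also: 0% = DMSO wells with substrate and 100% = DMSO wells lacking glucose-6-phosphate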
# PfGluPho conf – PfG6PD inhibition, single-dose confirmed; shares compounds with PfG6PD inh; recombinant PfGluPho, NADPH-diaphorase-resazurin fluorescence; inhibition, % at 20 µM; 2,400 compounds, 34% hits;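 active = inhibition of at least 50% at 20 µM in any single replicate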;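 also: 0% = DMSO with substrate and 100% = DMSO lacking glucose-6-phosphate substrate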
# Diaphorase 10uM – counter-screen for P. falciparum G6PD inhibitors: diaphorase inhibitors, oxidizers; shares compounds with PfG6PD inh; diaphorase-coupled resazurin reduction, fluorescence, NADPH 10 uM; inhibition, % at 20 µM; 820 compounds, 39% hits; AID 504862;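 active = average inhibition reaching 50% or more with the compound at 20 µM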;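 also: resorufin red fluorescence formed as diaphorase reduces resazurin using NADPH; 0% = DMSO with enzyme and 100% = DMSO without enzyme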
# Diaph ctr 30uM – diaphorase inhibition or oxidation at 30 uM NADPH; Diaphorase/resazurin coupled assay, resorufin fluorescence; shares compounds with PfG6PD inh; inhibition, % at 20 µM; 820 compounds, 29% hits; AID 504863;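 active = inhibition averaging 50% or more, tested at 20 µM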;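 also: 0% = DMSO with enzyme and 100% = DMSO wells lacking diaphorase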
# An asterisk follows results filed as active; nt = no result shown. This is a sample that favours compounds with a hit; in the whole collection about 1.4% have one here.
SMILES,APOBEC3A inh,iPSC survival up,APOBEC3G inh,HKDC1 inh,PfG6PD inh,PfGluPho conf,others
COc1ccc(NC(=O)Cn2cc(C#N)c3ccccc32)cc1,1,-1,-7,1,-8,nt,
Cc1ccc(CCCOC(=O)CN2CCCCC2)cc1,-2,-1,-8,0,-5,nt,
CCC(c1ccc(O)c(O)c1)C(CC)c1ccc(O)c(O)c1 (stereo not drawn),nt,-1,nt,6,78*,57*,Diaphorase 10uM=8;Diaph ctr 30uM=3
O=C(COc1ccc2c3c(c(=O)oc2c1)CCCC3)NCCN1CCOCC1,-4,0,-2,-3,23,nt,
Cc1c(/C=N/O)c2ccccn2c1C(=O)c1ccc(F)cc1,-5,0,-9,4,76*,42,
COc1cc(/C=N/O)cc(Br)c1OC,-2,2,-5,-3,7,nt,
Cn1nc(C(=O)OCC(=O)c2ccc(Br)cc2)c2ccccc2c1=O,-3,1,-2,-3,9,nt,
O=C(CC[C@H]1O[C@@H](n2ccc(=O)[nH]c2=O)[C@H](O)[C@@H]1O)NCc1ccccc1,nt,5,nt,nt,nt,nt,
